Source: ChEMBL document CHEMBL1140556, “Design, structure-activity relationship, and pharmacokinetic profile of pyrazole-based indoline factor Xa inhibitors” (Bioorg Med Chem Lett, 2007)

Key:
Prothrombin = Prothrombin (Homo sapiens, UniProt P00734); experiment: Inhibition of human thrombin
Plasma = experiment: Anticoagulant potency in human plasma assessed as concentration required to double prothrombin time; format: functional
Coagulation factor X = Coagulation factor X (Homo sapiens, UniProt P00742); experiment: Inhibition of human factor 10a
Chain of Coagulation factor X (P00742 41-179 limits assumed): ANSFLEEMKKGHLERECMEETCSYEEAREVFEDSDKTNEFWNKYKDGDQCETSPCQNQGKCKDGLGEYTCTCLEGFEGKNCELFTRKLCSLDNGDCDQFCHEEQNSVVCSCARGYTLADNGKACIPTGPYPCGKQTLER
Chain of Coagulation factor X (P00742 235-488 limits assumed): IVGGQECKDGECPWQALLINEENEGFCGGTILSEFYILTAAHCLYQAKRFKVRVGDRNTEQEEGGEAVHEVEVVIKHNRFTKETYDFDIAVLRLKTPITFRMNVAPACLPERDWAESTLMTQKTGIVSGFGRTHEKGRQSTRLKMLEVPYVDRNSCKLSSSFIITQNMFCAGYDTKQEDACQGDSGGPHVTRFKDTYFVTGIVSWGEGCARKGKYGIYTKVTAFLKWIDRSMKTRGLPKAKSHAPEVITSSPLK
Procedure, shortened: (§1)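 Ki values were measured against the purified human enzymes.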

[1] = Apparent permeability across Caco-2 cells; format: ADME, cell-based; conditions: human
Trypsin = Trypsin (Homo sapiens, UniProt P07477+P07478+P35030); experiment: Inhibition of human trypsin; format: protein assay; procedure, shortened: as §1
[2] = (§2) Volume of distribution at steady state in dog at 0.5 mg/kg, iv and 0.2 mg/kg, po; format: ADME, organism-based, Canis lupus familiaris; conditions: in vivo, read-out: Vdss
Procedure, shortened: (§3)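 Cassette (N-in-1) dosing, with compounds given together at 0.5 mg/kg iv and 0.2 mg/kg po; one animal per route (n = 1). Clearance, steady-state volume of distribution, oral half-life and oral bioavailability (F%) were derived from plasma levels.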

[3] = Clearance in dog at 0.5 mg/kg, iv and 0.2 mg/kg, po; format: ADME, organism-based, Canis lupus familiaris; conditions: in vivo; procedure, shortened: as §3
[4] = Half life in dog at 0.2 mg/kg, po; format: ADME, organism-based, Canis lupus familiaris; design: dose 0.2 mg/kg, route oral; conditions: in vivo; procedure, shortened: as §3
[5] = Oral bioavailability in dog at 0.2 mg/kg; format: ADME, organism-based, Canis lupus familiaris; conditions: in vivo; procedure, shortened: as §3
Canis familiaris = experiment: as §2; format: ADME, organism-based, Canis lupus familiaris; conditions: in vivo; procedure, shortened: as §3

| Structure (SMILES) | Ki (Prothrombin) [nM] | Ki (Coagulation factor X) [nM] | Ki (Trypsin) [nM] | further results |
| --- | --- | --- | --- | --- |
| CS(=O)(=O)c1ccccc1-c1ccc2c(c1)CCN2C(=O)c1cc(C(N)=O)nn1-c1ccc2onc(N)c2c1 | > 20000 | 0.82 |  | Activity (Plasma): 41 µM |
| CN(C)Cc1ccccc1-c1ccc2c(c1)CCN2C(=O)c1cc(C(F)(F)F)nn1-c1ccc2onc(N)c2c1 | 19200 | 19 |  |  |
| CN(C)Cc1ccccc1-c1ccc2c(c1)CCN2C(=O)c1cc(C(N)=O)nn1-c1ccc2onc(N)c2c1 |  | 1 | > 20000 | Papp [1]: 0.3 ×10⁻⁶ cm/s; Activity (Plasma): 3 µM |
| CS(=O)(=O)c1ccccc1-c1ccc2c(c1)N(C(=O)c1cc(C(N)=O)nn1-c1ccc3onc(N)c3c1)CC2 |  | 1400 |  |  |
| NC(=O)c1cc(C(=O)N2CCc3cc(N4CCCCC4=O)ccc32)n(-c2ccc3onc(N)c3c2)n1 |  | 2.4 |  | Vd [2]: 0.2 L/kg; clearance [3]: 3.67 mL/min/kg; Papp [1]: 0.1 ×10⁻⁶ cm/s; Activity (Plasma): 3.3 µM; half-life [4]: 1.6 h; bioavailability [5]: 6% |
| NC(=O)c1cc(C(=O)N2CCc3cc(N4CCCCCC4=O)ccc32)n(-c2ccc3onc(N)c3c2)n1 |  | 15 |  |  |
| CS(=O)(=O)c1ccccc1-c1ccc2c(c1)OCCN2C(=O)c1cc(C(F)(F)F)nn1-c1ccc2onc(N)c2c1 | > 21000 | 71 |  |  |
| CN(C)Cc1nccn1-c1ccc2c(c1)CCN2C(=O)c1cc(C(N)=O)nn1-c1ccc2onc(N)c2c1 |  | 2.2 |  |  |
| CC(=O)N(C)Cc1nccn1-c1ccc2c(c1)CCN2C(=O)c1cc(C(N)=O)nn1-c1ccc2onc(N)c2c1 |  | 4.8 |  |  |
| CS(=O)(=O)c1ccccc1-c1ccc2c(c1)CCN2C(=O)c1cc(C(F)(F)F)nn1-c1ccc2onc(N)c2c1 | > 21000 | 1.5 | > 2500 | Activity (Plasma): 26 µM |
| NC(=O)c1cc(C(=O)N2CCc3ccc(N4CCCCCC4=O)cc32)n(-c2ccc3onc(N)c3c2)n1 |  | 1100 |  |  |
| CS(=O)(=O)c1ccccc1-c1ccc2c(c1)CCCN2C(=O)c1cc(C(F)(F)F)nn1-c1ccc2onc(N)c2c1 | > 6300 | 2000 | > 4200 |  |
| CS(=O)(=O)c1ccccc1-c1ccc2c(c1)C(=O)CCN2C(=O)c1cc(C(F)(F)F)nn1-c1ccc2onc(N)c2c1 | > 21000 | 500 | > 4200 |  |
| CN(C)CC(=O)N(C)c1ccc2c(c1)N(C(=O)c1cc(C(N)=O)nn1-c1ccc3onc(N)c3c1)CC2 |  | 350 |  |  |
| CN(Cc1nccn1-c1ccc2c(c1)CCN2C(=O)c1cc(C(N)=O)nn1-c1ccc2onc(N)c2c1)S(C)(=O)=O |  | 6.9 |  |  |
| Nc1noc2ccc(-n3nc(C(F)(F)F)cc3C(=O)N3CCCCc4cc(-c5ccccc5S(N)(=O)=O)ccc43)cc12 | > 6300 | 3400 | > 4200 |  |
| Nc1noc2ccc(-n3nc(C(F)(F)F)cc3C(=O)N3CCc4cc(-c5ccccc5CN5CCCC5)ccc43)cc12 | 15000 | 4.9 | > 40000 | Vd [2]: 20 L/kg; clearance [3]: 123 mL/min/kg |
| NC(=O)c1cc(C(=O)N2CCc3cc(-c4ccccc4CN4CCCC4)ccc32)n(-c2ccc3onc(N)c3c2)n1 |  | 0.63 |  | Vd [2]: 6.2 L/kg; clearance [3]: 59.5 mL/min/kg; Papp [1]: 0.7 ×10⁻⁶ cm/s; Activity (Plasma): 2.1 µM |
| NC(=O)c1cc(C(=O)N2CCc3cc(-n4ccccc4=O)ccc32)n(-c2ccc3onc(N)c3c2)n1 |  | 0.2 |  | Papp [1]: 0.1 ×10⁻⁶ cm/s; Activity (Plasma): 1.9 µM |
| CN(C)CC(=O)N(C)c1ccc2c(c1)CCN2C(=O)c1cc(C(N)=O)nn1-c1ccc2onc(N)c2c1 |  | 6.8 |  |  |
| Nc1noc2ccc(-n3nc(C(F)(F)F)cc3C(=O)N3CCc4cc(-c5ccccc5S(N)(=O)=O)ccc43)cc12 | > 21000 | 2.7 | > 2500 | Vd [2]: 2 L/kg; clearance [3]: 10.5 mL/min/kg; Activity (Plasma): 28 µM; half-life [4]: 4 h; bioavailability [5]: 66% |
| CS(=O)(=O)c1ccccc1-c1ccc(NC(=O)c2cc(C(F)(F)F)nn2-c2ccc3onc(N)c3c2)c(F)c1 |  |  | > 5200 |  |
| CS(=O)(=O)c1ccccc1-c1ccc2c(c1)C(O)CCN2C(=O)c1cc(C(F)(F)F)nn1-c1ccc2onc(N)c2c1 (racemic) | > 6300 | 1400 | > 4200 |  |
| CN(C)Cc1nccn1-c1ccc(NC(=O)c2cc(C(F)(F)F)nn2-c2ccc3onc(N)c3c2)c(F)c1 [RAZAXABAN] |  |  |  | Vdss (Canis familiaris): 3.4 L/kg; clearance [3]: 18.3 mL/min/kg |
